Reference: ChEMBL document CHEMBL2417366, “Synthesis of novel isothiazolopyridines and their in vitro evaluation against Mycobacterium and Propionibacterium acnes” (Bioorg Med Chem, 2013)
Converted amounts (≈) assume the structure as drawn. The source made the active and inactive calls. The rule behind the calls is not given here.

Tests used:
Cutibacterium acnes [1] = assay: Induction of Propionibacterium acnes PCM 2400 replication at 0.97 to 250 ug/mL after 48 hrs by microplate Alamar blue assay relative to control; assay type: organism-based
[2] = system: Mycobacterium tuberculosis; assay: Antibacterial activity against Mycobacterium tuberculosis H37Rv assessed as growth inhibition up to 250 ug/mL by BACTEC 460 radiometric assay; assay type: functional, organism-based
[3] = Selectivity index, ratio of IC50 for African green monkey Vero cells to MIC99 for Mycobacterium tuberculosis H37Rv; assay type: functional
Outline: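 Cytotoxicity was measured in VERO cells by serial dilution starting at 10× MIC where solubility in culture medium allowed, giving an IC50. SI = VERO IC50 ÷ MIC (99% inhibition) against M. tuberculosis H37Rv from the BACTEC 460 radiometric assay.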

[4] = system: Mycobacterium tuberculosis; assay: Antibacterial activity against Mycobacterium tuberculosis H37Rv assessed as growth inhibition by BACTEC 460 radiometric assay; assay type: functional
Outline: (§1)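 Serial dilutions started at 6.25 μg/mL against H37Rv in BACTEC 12B medium, read on the BACTEC 460 radiometric system. MIC was taken as the lowest concentration inhibiting 99% of the inoculum.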

Mycobacterium avium [5] = assay: Antibacterial activity against Mycobacterium avium assessed as growth inhibition at 12.5 ug/mL relative to control; assay type: functional, organism-based
[6] = system: Mycobacterium tuberculosis; assay: Antibacterial activity against Mycobacterium tuberculosis H37Rv assessed as growth inhibition at 6.25 ug/mL by BACTEC 460 radiometric assay relative to control; assay type: functional; conditions: read-out: GI
Outline: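 M. tuberculosis H37Rv grown in BACTEC 12B medium and tested once at 6.25 μg/mL in a primary screen. Growth was read radiometrically on the BACTEC 460 system and reported as % inhibition.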

Vero = assay: Cytotoxicity against African green monkey Vero cells; assay type: cell-based; conditions: Chlorocebus sabaeus
Outline: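 VERO cells were exposed to serially diluted compound, starting at 10 x MIC where solubility in culture medium allowed. IC50 was determined, and the selectivity index was taken as VERO IC50 divided by the M. tuberculosis H37Rv MIC.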

[7] = system: Mycobacterium tuberculosis; assay: Antibacterial activity against Mycobacterium tuberculosis H37Rv assessed as growth inhibition; assay type: functional; conditions: for MIC: Mycobacterium tuberculosis, H37Rv; outline: as §1
Cutibacterium acnes [8] = assay: Antibacterial activity against Propionibacterium acnes PCM 2400 assessed as growth inhibition up to 250 ug/mL after 48 hrs by microplate Alamar blue assay; assay type: functional, organism-based
Cutibacterium acnes [9] = assay: Bacteriostatic activity against Propionibacterium acnes PCM 2400 at 0.97 to 250 ug/mL after 48 hrs by microplate Alamar blue assay relative to control; assay type: functional
[10] = system: Mycolicibacterium fortuitum; assay: Induction of Mycobacterium fortuitum PCM 672 replication at 15.6 to 31.25 ug/mL after 48 hrs by microplate Alamar blue assay relative to control; assay type: organism-based
Outline: (§2)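 M. fortuitum PCM 672 pre-grown in liquid 79 medium at 37°C for 24 h under aerobic conditions, then diluted to about 2 x 10^5 cfu/mL. Compounds were DMSO stocks (1 mg/mL) diluted in medium, tested at 0.97-250 µg/mL. Incubated at 37°C for 48 h, then Alamar Blue plus 20% Tween 80 added for 2 h more. Read by fluorescence. MIC was the lowest concentration preventing the blue-to-pink change (≥90% growth inhibition). Run two or three times; means and standard error reported.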

Cutibacterium acnes [11] = assay: Antibacterial activity against Propionibacterium acnes PCM 2400 assessed as growth inhibition after 48 hrs by microplate Alamar blue assay; assay type: functional; conditions: PCM 2400, 48 h
[12] = system: Mycolicibacterium fortuitum; assay: Bacteriostatic activity against Mycobacterium fortuitum PCM 672 at 0.97 to 250 ug/mL after 48 hrs by microplate Alamar blue assay relative to control; assay type: functional; outline: as §2
[13] = system: Mycolicibacterium fortuitum; assay: Antibacterial activity against Mycobacterium fortuitum PCM 672 assessed as growth inhibition up to 250 ug/mL after 48 hrs by microplate Alamar blue assay; assay type: functional, organism-based; outline: as §2
[14] = system: Mycolicibacterium fortuitum; assay: Antibacterial activity against Mycobacterium fortuitum PCM 672 assessed as growth inhibition after 48 hrs by microplate Alamar blue assay; assay type: functional; conditions: PCM 672, 48 h; outline: as §2
[15] = system: Mycobacterium tuberculosis; assay: Antibacterial activity against Mycobacterium tuberculosis H37Rv assessed as growth inhibition at 0.125 ug/mL by BACTEC 460 radiometric assay relative to control; assay type: functional; conditions: read-out: GI
Mycobacterium avium [16] = assay: Antibacterial activity against Mycobacterium avium assessed as growth inhibition; assay type: functional
[17] = system: Mycobacterium tuberculosis; assay: Antibacterial activity against Mycobacterium tuberculosis assessed as growth inhibition; assay type: functional
Cutibacterium acnes [18] = assay: Induction of Propionibacterium acnes PCM 2400 replication at 3.9 to 15.6 ug/mL after 48 hrs by microplate Alamar blue assay relative to control; assay type: organism-based
Mycobacterium avium [19] = assay: Antibacterial activity against Mycobacterium avium assessed as growth inhibition at 2 ug/mL relative to control; assay type: functional; conditions: read-out: GI
[20] = system: Mycolicibacterium fortuitum; assay: Induction of Mycobacterium fortuitum PCM 672 replication at 0.97 to 250 ug/mL after 48 hrs by microplate Alamar blue assay relative to control; assay type: organism-based; outline: as §2
Cutibacterium acnes [21] = assay: Induction of Propionibacterium acnes PCM 2400 replication at 15.6 ug/mL after 48 hrs by microplate Alamar blue assay relative to control; assay type: organism-based

COc1ccc(CN(Cn2sc3nc(C)cc(C)c3c2=O)Cn2sc3nc(C)cc(C)c3c2=O)cc1
Activity (Cutibacterium acnes [1]): 10%
growth inhibition (GI) [2]: inactive

Cc1cc(C)c2c(=O)n(CC(O)CN3CCN(c4cccc(C(F)(F)F)c4)CC3)sc2n1 (stereo not drawn)
Selectivity Index [3]: 2.69
MIC99 [4]: 1.56 µg/mL (≈ 3.34 µM)
growth inhibition (GI) (Mycobacterium avium [5]): inactive
inhibition of growth at 6.25 µg/mL [6]: 100%
IC50 (Vero): 4.2 µg/mL (≈ 9 µM)

O=c1c2ccccc2sn1CO
growth inhibition (GI) [7]: 100%
MIC [7]: 12.5 µg/mL (≈ 69 µM)

Cc1cc(C)c2c(=O)n(CN(Cc3ccccn3)Cn3sc4nc(C)cc(C)c4c3=O)sc2n1
inhibition of growth at 6.25 µg/mL [6]: 4%
growth inhibition (GI) (Cutibacterium acnes [8]): inactive
inhibition (INH) (Cutibacterium acnes [9]): 36%

Cc1cc(C)c2c(OCCOCCOc3ccccc3)nsc2n1
growth inhibition (GI) (Cutibacterium acnes [8]): inactive
growth inhibition (GI) [2]: inactive

Cc1cc(C)c2c(=O)n(CCOC(=O)NC(C)(C)C)sc2n1
Activity [10]: 10%
MIC90 (Cutibacterium acnes [11]): 3.2 µg/mL (≈ 9.89 µM)
growth inhibition (GI) [2]: inactive

Cc1cc(C)c2c(=O)n(CCOC(=O)Nc3ccccc3)sc2n1
inhibition (INH) [12]: 42%
growth inhibition (GI) [13]: inactive
inhibition of growth at 6.25 µg/mL [6]: 12%
growth inhibition (GI) (Cutibacterium acnes [8]): inactive

NNC(=O)c1ccncc1 [ISONIAZID]
MIC50 [14]: 0.322 µg/mL (≈ 2.35 µM)
MIC90 [14]: > 250 µg/mL

Cc1cc(C)c2c(=O)n(CN(Cc3ccccc3Cl)Cn3sc4nc(C)cc(C)c4c3=O)sc2n1
growth inhibition (GI) (Cutibacterium acnes [8]): inactive
growth inhibition (GI) [2]: inactive

CCNC(=O)OCCn1sc2nc(C)cc(C)c2c1=O
inhibition of growth at 6.25 µg/mL [6]: 17%
MIC50 (Cutibacterium acnes [11]): 6.9 µg/mL (≈ 23.4 µM)
growth inhibition (GI) (Cutibacterium acnes [8]): inactive

Cc1cc(C)c2c(OCCOC(=O)Nc3ccccc3)nsc2n1
growth inhibition (GI) [13]: inactive
growth inhibition (GI) (Cutibacterium acnes [8]): inactive
growth inhibition (GI) [2]: inactive

CC[C@H]1OC(=O)[C@H](C)[C@@H](O[C@H]2C[C@@](C)(OC)[C@@H](O)[C@H](C)O2)[C@H](C)[C@@H](O[C@@H]2O[C@H](C)C[C@H](N(C)C)[C@H]2O)[C@](C)(O)C[C@@H](C)C(=O)[C@H](C)[C@@H](O)[C@]1(C)O [ERYTHROMYCIN]
MIC50 (Cutibacterium acnes [11]): < 1 µg/mL
MIC90 (Cutibacterium acnes [11]): < 1 µg/mL

COc1ccccc1CN(Cn1sc2nc(C)cc(C)c2c1=O)Cn1sc2nc(C)cc(C)c2c1=O
MIC50 (Cutibacterium acnes [11]): 38 µg/mL (≈ 72.8 µM)
MIC50 [14]: < 1 µg/mL
MIC90 [14]: < 1 µg/mL
growth inhibition (GI) (Cutibacterium acnes [8]): inactive
growth inhibition (GI) [2]: inactive

Cc1cc(C)c2c(=O)n(CN(Cc3ccc(Cl)cc3)Cn3sc4nc(C)cc(C)c4c3=O)sc2n1
growth inhibition (GI) (Cutibacterium acnes [8]): inactive
growth inhibition (GI) [2]: inactive

CO[C@H]1/C=C/O[C@@]2(C)Oc3c(C)c(O)c4c(O)c(c(/C=N/N5CCN(C)CC5)c(O)c4c3C2=O)NC(=O)/C(C)=C\C=C\[C@H](C)[C@H](O)[C@@H](C)[C@@H](O)[C@@H](C)[C@H](OC(C)=O)[C@@H]1C [RIFAMPIN]
inhibition of growth at 0.125 µg/mL [15]: 98%
MIC99 [4]: 0.125 µg/mL (≈ 0.152 µM)
IC50 (Vero): 58 µg/mL (≈ 70.5 µM)

COc1ccc(CN(Cn2sc3nc(C)cc(C)c3c2=O)Cn2sc3nc(C)cc(C)c3c2=O)cc1OC
inhibition (INH) [12]: 21%
growth inhibition (GI) [13]: inactive
inhibition of growth at 6.25 µg/mL [6]: 8%
Activity (Cutibacterium acnes [1]): 10%

Cc1cc(C)c2c(=O)n(CC(=O)N3CCN(C)CC3)sc2n1
Selectivity Index [3]: 1.12
MIC99 [4]: 6.25 µg/mL (≈ 19.5 µM)
inhibition of growth at 6.25 µg/mL [6]: 100%
IC50 (Vero): 7 µg/mL (≈ 21.8 µM)

Cc1cc(C)c2c(=O)n(CN3CCN(c4ccc([N+](=O)[O-])cc4)CC3)sc2n1
MIC (Mycobacterium avium [16]): < 1 µg/mL
growth inhibition (GI) [13]: inactive
MIC [17]: < 1 µg/mL
MIC50 [14]: 197 µg/mL (≈ 493 µM)
growth inhibition (GI) (Cutibacterium acnes [8]): inactive

CCCCNC(=O)OCCn1sc2nc(C)cc(C)c2c1=O
growth inhibition (GI) [13]: inactive
MIC50 [14]: 125 µg/mL (≈ 386 µM)
growth inhibition (GI) (Cutibacterium acnes [8]): inactive
growth inhibition (GI) [2]: inactive

Cc1cc(C)c2c(OCCOC(=O)NC(C)(C)C)nsc2n1
inhibition of growth at 6.25 µg/mL [6]: 16%

CCCCNC(=O)OCCOc1nsc2nc(C)cc(C)c12
growth inhibition (GI) [13]: inactive
MIC50 [14]: 125 µg/mL (≈ 386 µM)
Activity (Cutibacterium acnes [18]): > 50%
growth inhibition (GI) [2]: inactive

CC[C@H]1OC(=O)[C@H](C)[C@@H](O[C@H]2C[C@@](C)(OC)[C@@H](O)[C@H](C)O2)[C@H](C)[C@@H](O[C@@H]2O[C@H](C)C[C@H](N(C)C)[C@H]2O)[C@](C)(OC)C[C@@H](C)C(=O)[C@H](C)[C@@H](O)[C@]1(C)O [CLARITHROMYCIN]
inhibition of growth at 2 µg/mL (Mycobacterium avium [19]): 98%

Cc1cc(C)c2c(=O)n(CC(O)CN3CCC(Cc4ccccc4)CC3)sc2n1 (stereo not drawn)
Selectivity Index [3]: 0.25
MIC99 [4]: 6.25 µg/mL (≈ 15.2 µM)
inhibition of growth at 6.25 µg/mL [6]: 100%
IC50 (Vero): 1.6 µg/mL (≈ 3.89 µM)

Cc1cc(C)c2c(=O)n(CCOCCOc3ccccc3)sc2n1
Selectivity Index [3]: 0.68
MIC99 [4]: 6.25 µg/mL (≈ 18.1 µM)
inhibition of growth at 6.25 µg/mL [6]: 100%
IC50 (Vero): 4.1 µg/mL (≈ 11.9 µM)

Cc1cc(C)c2c(=O)n(CCCN3CCN(c4cccc(Cl)c4)CC3)sc2n1
Selectivity Index [3]: 0.53
MIC99 [4]: 6.25 µg/mL (≈ 15 µM)
growth inhibition (GI) (Mycobacterium avium [5]): inactive
inhibition of growth at 6.25 µg/mL [6]: 100%
IC50 (Vero): 3.3 µg/mL (≈ 7.91 µM)

Cc1cc(C)c2c(=O)n(CCN3CCN(c4ccc([N+](=O)[O-])cc4)CC3)sc2n1
inhibition (INH) [12]: 40%
MIC (Mycobacterium avium [16]): < 1 µg/mL
growth inhibition (GI) [13]: inactive
MIC [17]: < 1 µg/mL
MIC50 (Cutibacterium acnes [11]): < 1 µg/mL
MIC90 (Cutibacterium acnes [11]): < 1 µg/mL

Cc1cc(C)c2c(=O)n(CO)sc2n1
growth inhibition (GI) [7]: 65%
MIC [7]: 12.5 µg/mL (≈ 59.5 µM)

CCNC(=O)OCCOc1nsc2nc(C)cc(C)c12
inhibition of growth at 6.25 µg/mL [6]: 6%
MIC50 (Cutibacterium acnes [11]): 184 µg/mL (≈ 623 µM)
growth inhibition (GI) (Cutibacterium acnes [8]): inactive
Activity [20]: 10%

Cc1cc(C)c2c(=O)n(CN(Cc3ccccc3)Cn3sc4nc(C)cc(C)c4c3=O)sc2n1
inhibition of growth at 6.25 µg/mL [6]: 6%
Activity (Cutibacterium acnes [21]): 10%
